FLuc stim CS = FLuc activators, initial screening, artefact control for FLuc-dependent activation tests, biochemical, ATPlite luminescence. 200,000 tested, under 10 active. AID 1027, 2008. ATPlite luciferase biochemical, 10 min; 0 = ATP-free wells, 1 = DMSO control. activation factor at 10 µM. Luciferin 4-monooxygenase (Photinus pyralis), P08659;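 active = luciferase activation factor, scaled between plate controls, of at least 2 with compound at 10 µM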
Target sequence (P08659 whole entry, looked up): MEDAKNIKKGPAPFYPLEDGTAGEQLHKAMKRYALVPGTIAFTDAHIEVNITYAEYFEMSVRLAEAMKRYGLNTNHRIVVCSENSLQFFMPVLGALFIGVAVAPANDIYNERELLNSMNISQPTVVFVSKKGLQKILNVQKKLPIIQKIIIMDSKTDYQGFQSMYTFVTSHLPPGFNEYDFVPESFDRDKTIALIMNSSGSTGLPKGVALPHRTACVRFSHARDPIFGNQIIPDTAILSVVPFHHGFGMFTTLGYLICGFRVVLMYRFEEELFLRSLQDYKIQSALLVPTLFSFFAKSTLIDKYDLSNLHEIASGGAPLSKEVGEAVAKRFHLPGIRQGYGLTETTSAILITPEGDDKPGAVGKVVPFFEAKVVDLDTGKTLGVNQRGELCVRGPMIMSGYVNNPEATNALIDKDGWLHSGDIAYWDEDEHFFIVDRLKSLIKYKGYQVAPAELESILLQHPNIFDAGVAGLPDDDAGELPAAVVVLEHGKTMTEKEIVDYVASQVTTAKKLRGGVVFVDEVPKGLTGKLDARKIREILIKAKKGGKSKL
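System: cell-free luciferase reagent; medium: PBS as buffer for the ATP substrate; doses: test compounds dosed from 2 mM stocks in 100% DMSO; incubation: 10 min, room temperature; measured by: luminescence from luciferase reaction; read-out: luciferase activation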
PPC-1+TRAIL kill = compounds killing PPC-1 cancer cells with TRAIL present, primary screen, TRAIL potentiator project, ATPLite luminescence, uHTS; PPC-1 cells + TRAIL, ATPLite viability luminescence; cell killing (% activity), % at 4 µM or 5 µM; actives 0.41% (n = 220,000); AID 1443, 2008;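 active = cell killing above 50% in the first pass at 4 µM, then a duplicate retest at 5 µM averaging 50% or more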;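 note: plate controls were cells with TRAIL plus DMSO for no effect and medium-only wells lacking cells for full effect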
HSP90 refold inh = HSP90 inhibitors, primary screen, cell lysate, luminescence | Heat shock protein HSP 90 (rabbit reticulocyte lysate; luciferase refolding) | Rabbit reticulocyte lysate, luciferase refolding luminescence, 3 h | inhibition, % at 5.6 µM | actives 0.91% (n = 290,000) | AID 1789, 2009;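 active = inhibition above the screen-wide mean plus 3 SD, computed separately per campaign, cut at about 16% in these data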;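 note: 0% = DMSO wells and 100% = 60 µM geldanamycin wells; inhibitors lower the luminescence because luciferase stays unfolded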
TRAIL sens C8 = viability loss with TRAIL in NB7+C8 cells, primary screen, TRAIL sensitizer project, cell-based, ATPlite luminescence; inhibition (viability loss, TRAIL sensitization), % at 10 µM; AID 624354, 2012; actives 1% (n = 360,000);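 active = compounds causing at least 50% loss of cell viability in the single-dose screen, relative to plate controls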
FLuc inhib CS = firefly luciferase enzyme inhibitors, primary screen, artefact control for luciferase-based inhibitor screens, biochemical, luminescence, ATPLite; 10 min; inhibition, % at 10 µM; actives 1.5% (n = 200,000);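 active = inhibition above about 50% when tested at 10 µM, limit read from the data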
* hit, by the source's call; x = no result given; ! = repeats disagree. An excerpt weighted towards active compounds, which were near 2% of everything screened.

SMILES	FLuc stim CS	PPC-1+TRAIL kill	HSP90 refold inh	TRAIL sens C8	FLuc inhib CS
O=[N+]([O-])c1cccc(/C=C/C=N/Nc2nc(N3CCCCC3)nc(N3CCCCC3)n2)c1	1.1	-35.8	-1.0	-6.0	-7.9
O=C(/C=C/Nc1ccccc1C(=O)O)c1cccs1	0.4	8.7	-0.1	-3.1	64.7*
Cc1ccc(C)c(N2CCN(C(=O)c3ccc(CSc4nc5ccncc5[nH]4)cc3)CC2)c1	1.1	12.3	2.0	10.2	-5.4
O=C(Nc1ccc2c(c1)CCC2)c1ccc(F)cc1	0.3	35.4	15.5	51.8*	69.5*
Cc1nn(-c2ccccc2)c2c1C(c1c(C)[nH]c(C#N)c1C)C(C#N)=C(N)O2 (stereo not drawn)	1.1	-27.3	36.4*	4.0	-6.8
O=Cc1ccc(O)c2ncccc12	x	12.5	5.7	56.5*	x
COc1ccc(-c2cc(-c3nc4ccccn4c3NCc3ccccc3)ccc2OC)cc1	x	x	x	78.5*	x
CCOC(=O)NN1C(=O)c2ccccc2NC1c1cccs1 (stereo not drawn)	x	x	2.5	-0.3	x
Cc1ccccc1OCc1nc2ccccc2[nH]1	0.5	27.1	9.8	23.9	53.0*
COc1ccccc1OCc1nc2ccccc2[nH]1	0.8	14.2	0.1	5.0	16.7
COc1ccc(-c2nc(SCC(=O)Nc3cccc(S(N)(=O)=O)c3)n[nH]2)cc1	x	x	x	61.6*	x
O=C(N/N=C/c1ccc(-c2cccc(C(F)(F)F)c2)o1)c1cccc(F)c1	1	-12.4	-2.2	72.9*	-3.0
CCc1cc2c(SCC#N)ncnc2s1	1.1	25.8	1.4	-3.8	-7.1
Cc1ccc(C(=O)Nc2ccc3c(c2)nc2n3CCSC2)cc1	0.4	44.6	5.1	22.2	62.0*
CN(NC(=O)C(C)(C)C)c1nc(-c2ccccc2)nnc1C(F)(F)F	1	19.1	-0.3	56.0*	-3.7
CCCC(=O)OCCNc1cc(Sc2nccn2C)c2nonc2c1[N+](=O)[O-]	1.1	13.4	1.6	57.1*	-7.1
CCOC(=O)C1CCN(C(=O)c2c(C)oc3c2C(=O)c2ccccc2C3=O)CC1	1	28.5	5.9	52.1*	-2.0
NC(=S)NCc1cccnc1	1	16.3	4.8	-2.8	0.7
O=C(Nc1ccc(O)cc1)c1ccc(NC(=O)c2cccs2)cc1	x	x	-3.3	66.5*	x
O=C(Nc1ccc2[nH]ccc2c1)c1cccs1	x	42.3	3.2	62.6*	x
COc1ccc(OCC(=O)Nc2nc3ccccc3[nH]2)cc1	0.3	36.1	1.3	38.7	67.8*
Cc1cccc(Nc2nc(N)nc(CCl)n2)c1C	x	39.4	-3.5	93.7*	x
Cc1cccc2sc(N(CCCN(C)C)C(=O)c3ccc4ncsc4c3)nc12	x	x	16.6*	8.1	x
O=C(Nc1ccc2nc(-c3cccs3)[nH]c2c1)c1cccs1	0.4	40.8	-7.7	41.5	61.3*
Fc1ccc(NC(=S)Nc2cccnc2)c(F)c1F	1.1	8.0	-3.4	-7.4	-6.9
SMILES	FLuc stim CS	PPC-1+TRAIL kill	HSP90 refold inh	TRAIL sens C8	FLuc inhib CS
CC(C)(C)Nc1ncnc2c1cnn2-c1ccccc1	0.3	27.1	x	59.9*	65.8*
Cn1c(=O)c(C(=O)CN2CCCCCC2)c(N)n(Cc2ccccc2)c1=O	1	6.9	-3.9	-18.8	-2.5
O=C1C(=O)c2c(ccc3ccccc23)-c2ccccc21	x	x	x	67.0*	x
CN1CCN(c2ncnc3c2cnn3-c2ccc(Cl)cc2)CC1	0.8	6.0	41.9*	23.2	21.5
CCCSc1cc(NCCOC(=O)CCC)c([N+](=O)[O-])c2nonc12	1.1	11.1	-5.8	-4.9	-5.1
Cc1ccc(NC(=O)c2noc3c2CCc2ccccc2-3)cc1	1	-9.1	5.4	3.1	4.9
Cc1cc(C)cc(C(=O)Nc2nc3ccccc3[nH]2)c1	x	x	-1.7	50.4*	x
Cc1ccc(NC2=CC(=O)C(=O)c3ccccc32)c(C)c1	x	x	x	37.3	x
CCn1c(C)cc(/C=C2/SC(=S)NC2=O)c1C	0.5	-7.3	-2.7	-7.7	52.2*
O=C(OCc1cccc(C(F)(F)F)c1)c1cc(S(=O)(=O)N2CCOCC2)ccc1F	x	x	x	72.3*	x
Cc1ccc(/C=N/NC(=O)c2c[nH]c3ccccc23)s1	0.7	30.9	-0.4	15.5	25.9
COc1ccccc1-c1nnc(NC(=O)C(C)Sc2nncn2C)s1 (stereo not drawn)	0.7	1.3	0.5	6.0	32.1
COc1ccc(C(=O)Nc2ccc3[nH]ccc3c2)cc1OC	x	x	x	40.8	x
O=C1NC(c2ccc(O)cc2)Nc2ccccc21 (stereo not drawn)	x	x	-1.7	13.0	x
CN(C)CCOc1ccc(-c2c(-c3ccsc3)sc3ccccc23)cc1	x	x	x	16.9	x
COc1cc(/C=N/NC(=O)Cc2csc(N3CCOCC3)n2)cc(OC)c1O	0.4	14.3	6.0	19.5	59.6*
OCCN1CCN(c2cc(-c3ccc4ccccc4c3)nc3ccnn23)CC1	x	x	x	25.5	x
CC1=C/C(=C\c2ccc3c(c2)OCO3)C(=O)S1	0.5	9.2	2.0	-13.1	50.8*
CN(C)c1ccc(/C=C/c2ccc3ccccc3[n+]2C)cc1	0.7	39.5	3.7	36.0	31.9
Cc1ccccc1NC(=O)Cc1nc(COC(=O)c2ccc(S(C)(=O)=O)c([N+](=O)[O-])c2)cs1	x	x	x	54.4*	x
O=C(Nc1ccc(F)cc1)c1nc(S(=O)(=O)Cc2ccccc2)ncc1Cl	x	x	-3.1	92.3*	x
CCCCOc1ccc(C(=O)NCC(=O)NNC(=O)c2ccco2)cc1	x	x	x	0.0	x
CCOc1cc(CNCCc2ccc(S(N)(=O)=O)cc2)ccc1OCc1ccc(Cl)cc1	1.1	27.2	3.6	72.8*	-5.7
Cc1ccc(-c2nc(N/N=C/c3cccc([N+](=O)[O-])c3)c3ccccc3n2)cc1	0.2	x	1.0	64.5*	81.6*
N/C(=N\OC(=O)c1cccc(Br)c1)c1ccc(Br)cc1	1	1.1	-2.0	58.6*	-1.2
CCC(C)Sc1ccc(-c2nc3ccc(C)cn3c2NCc2ccccc2)cc1OC (stereo not drawn)	x	x	x	21.8	x
C/C(=N\NC(=O)COc1ccc(C)cc1C(C)C)c1cc2ccccc2o1	0.3	15.9	-1.4	47.4	72.1*
CN1CCN(c2ccccc2NC(=O)c2ccc([N+](=O)[O-])o2)CC1	x	x	-3.7	60.5*	x
CCOc1cccc(C(=O)Nc2cccc(C(C)=O)c2)c1	0.9	17.9	-0.2	3.2	12.8
